pIC50: −log10 of the molar value. Activity calls are given as the source filed them. The calls are words filed in the database; no cut-off is given here.
Experiments:
[1] = Inhibition of porcine brain tubulin polymerization measured every 60 sec for 60 mins in presence of GTP by fluorescence assay; parameters: species or system Sus scrofa
Outline: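 Fluorescence kit assay using 2 mg/mL porcine brain tubulin with 2 mM MgCl₂, 0.5 mM EGTA, 1 mM GTP and 15% glycerol. Compound at various concentrations preincubated 1 min at 37 °C before adding the tubulin mix. Read at ex 355/em 460 nm every 60 s for 60 min. IC50 is the concentration giving 50% inhibition at 60 min; mean ± SD of ≥3 independent experiments.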

HCT-116 = assay: Antiproliferation activity against human HCT116 cells assessed as cell growth inhibition measured after 72 hrs by MTT assay; type: functional
Outline: (§1)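 Cells grown in RPMI-1640 with 10% FBS at 37 °C, 5% CO2, seeded at 4−7 × 10³ cells/well and left to adhere overnight. Exposed to a range of concentrations for 72 h, then MTT (2.5 mg/mL stock) added for 4 h. Formazan dissolved in DMSO and absorbance read at 570 nm. GI50 taken as the concentration giving 50% growth inhibition, reported as mean ± SD of at least three independent experiments.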

A549 = assay: Antiproliferation activity against human A549 cells assessed as cell growth inhibition measured after 72 hrs by MTT assay; type: functional; outline: as §1
HepG2 [2] = assay: Antiproliferation activity against human HepG2 cells assessed as cell growth inhibition measured after 72 hrs by MTT assay; type: functional; outline: as §1
[3] = target: Tubulin beta (Homo sapiens) (UniProt P68371+Q9H4B7+Q13509+P04350+Q3ZCM7+P07437+Q13885+Q9BVA1+Q9BUF5+A6NNZ2); assay: Inhibition of N,N'-Ethylenebis(iodoacetamide) binding to beta-tubulin in human HepG2 cells assessed as reduction in EBI/beta-tubulin adduct formation at 5 uM preincubated for 2 hrs followed by EBI addition and measured after 1.5 hrs by Western blot analysis; type: cell-based; conditions: time 3.5 hrs
Outline: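 HepG2 seeded 5 × 10⁵ cells/well, adhered overnight. Lysate protein (20 μg) run on 10% polyacrylamide gel on ice and transferred to PVDF. Probed with anti-β-tubulin 16 h at 4 °C, then HRP secondary. Chemiluminescence detection.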

[4] = Antiproliferation activity against human A549/Taxol cells assessed as cell growth inhibition measured after 72 hrs by MTT assay; type: functional; outline: as §1
[5] = Selectivity index, ratio of GI50 for cytotoxicity against human L02 cells to GI50 for antiproliferation activity against human HepG2 cells assessed as cell growth inhibition measured after 72 hrs by MTT assay; type: toxicity, cell-based; conditions: L02 cells and HepG2 cells, read-out: RatioGI50
Outline: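 MTT assay: cells seeded 4–7 × 10³/well, adhered overnight, exposed to a concentration series for 72 h. MTT (2.5 mg/mL stock) added for 4 h, crystals dissolved in DMSO, absorbance read at 570 nm. GI50 is mean ± SD of ≥3 independent experiments. Selectivity = GI50 on normal LO2 / GI50 on HepG2. Resistance fold = GI50 on resistant cells / GI50 on sensitive cells.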

[6] = Resistance index, ratio of GI50 for antiproliferation activity against human A549/Taxol cells to GI50 for antiproliferation activity against human A549 cells assessed as cell growth inhibition measured after 72 hrs by MTT assay
HepG2 [7] = assay: Inhibition of cell migration in human HepG2 cells at 10 nM measured after 24 hrs by inverted light microscopy method based wound healing assay relative to control; type: functional
Outline: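 Confluent HepG2 monolayer (seeded 3 × 10⁵ cells/well) scratched with a pipette tip and washed with PBS. Incubated in serum-free DMEM with compound at 2.5, 5 or 10 nM for 24 h; CA-4 run in parallel, DMSO as vehicle. Wound imaged at 0 and 24 h by inverted microscope and compared with control.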

[8] = Cytotoxicity against human L02 cells assessed as assessed as cell growth inhibition measured after 72 hrs by MTT assay; type: cell-based
Outline: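 LO2 normal liver cells cultured in RPMI-1640/10% FBS at 37 °C, 5% CO2 and seeded at 4−7 × 10³ cells/well. Graded concentrations applied for 72 h, then MTT readout at 570 nm. GI50 is the concentration giving 50% growth inhibition, mean ± SD of at least three independent experiments.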

HepG2 [9] = assay: Induction of apoptosis in human HepG2 cells assessed as PARP cleavage at 20 nM incubated for 24 hrs by western blot analysis; type: functional, cell-based
Outline: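 Lysates (20 μg protein) run on 10% polyacrylamide gel, transferred to PVDF, blocked in 5% nonfat milk, probed overnight at 4 °C for cleaved PARP. HRP secondary, ECL detection, densitometry; one-way ANOVA with Dunnett's test vs control.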

SMILES	pIC50 [1]	GI50 (HCT-116)	GI50 (A549)	GI50 (HepG2 [2])	inhibition [3]	GI50 [4]	selectivity ratio at 72 h [5]	RatioGI50 [6]	inhibition at 0.01 µM (HepG2 [7])	GI50 at 72 h [8]	Activity (HepG2 [9])
CCOc1cc2c(cc1OCC(N)=O)-c1c(c(Nc3cccc(C#N)c3)nn1C)C2	5.00	361 nM	166 nM	66.9 nM							
CCOC(=O)c1cccc(Nc2nn(C)c3c2Cc2cc(OCC)c(OCCCO)cc2-3)c1	5.46	7.7 nM	5.3 nM	3.3 nM							
CCOc1cccc(Nc2nn(C)c3c2Cc2cc(OCC)c(OCC(=O)O)cc2-3)c1	< 4.70	1270 nM	8660 nM	1640 nM							
CCOc1cc2c(cc1OCCCO)-c1c(c(Nc3cccc(C#N)c3)nn1C)C2	5.04	151 nM	176 nM	42.9 nM							
CCOc1cccc(Nc2nn(C)c3c2Cc2cc(O)c(OCC(N)=O)cc2-3)c1	< 4.70	4660 nM	15200 nM	5330 nM							
CCOc1cc2c(cc1OCC(N)=O)-c1c(c(Nc3cccc(C(=O)NC)c3)nn1C)C2	< 4.70	2100 nM	13100 nM	642 nM							
CCOc1cccc(Nc2nn(C)c3c2Cc2cc(OCC)c(OCCCO)cc2-3)c1	5.24	10.4 nM	94.4 nM	15.7 nM							
CCOc1cc2c(cc1OCC(=O)NC)-c1c(c(Nc3cccc(C(=O)OC)c3)nn1C)C2	5.20	37.1 nM	78.1 nM	10.2 nM							
CCOc1cccc(Nc2nn(C)c3c2Cc2cc(OC)c(OCC(N)=O)cc2-3)c1	4.87	26.5 nM	19.6 nM	15 nM							
CC[C@]1(O)C[C@H]2CN(CCc3c([nH]c4ccccc34)[C@@](C(=O)OC)(c3cc4c(cc3OC)N(C=O)[C@H]3[C@@](O)(C(=O)OC)[C@H](OC(C)=O)[C@]5(CC)C=CCN6CC[C@]43[C@@H]65)C2)C1					inactive						
COc1ccc(/C=C\c2cc(OC)c(OC)c(OC)c2)cc1O [COMBRETASTATIN A4]	5.64	2.4 nM	4.8 nM	6.1 nM		20.4 nM	55	4	47%	333 nM	
CCOc1cc2c(cc1OCCCO)-c1c(c(Nc3cccc(C(=O)OC)c3)nn1C)C2	5.23	12.3 nM	8.1 nM	7.1 nM							
CCCCOc1cc2c(cc1OCC(N)=O)-c1c(c(Nc3cccc(OCC)c3)nn1C)C2	< 4.70	4770 nM	19900 nM	2760 nM							
CCOc1cc2c(cc1OCCCO)-c1c(c(Nc3cccc(C(=O)O)c3)nn1C)C2	< 4.70	5380 nM	18300 nM	> 20000 nM							
CC(=O)O[C@H]1C(=O)[C@@]2(C)[C@H]([C@H](OC(=O)c3ccccc3)[C@]3(O)C[C@H](OC(=O)[C@H](O)[C@@H](NC(=O)c4ccccc4)c4ccccc4)C(C)=C1C3(C)C)[C@]1(OC(C)=O)CO[C@@H]1C[C@@H]2O [PACLITAXEL]						935 nM	12	246		30.8 nM	
CCOc1cc2c(cc1OCCCO)-c1c(c(Nc3cccc(C(=O)CC)c3)nn1C)C2	5.28	24.5 nM	38.2 nM	13.6 nM							
CCOc1cccc(Nc2nn(C)c3c2Cc2cc(OCC)c(OCCCO)cc2-3)n1	5.30	27.1 nM	72 nM	15.5 nM							
CCOc1cccc(Nc2nn(C)c3c2Cc2cc(OCC)c(OCCCNC(C)=O)cc2-3)c1	< 4.70	197 nM	935 nM	364 nM							

SMILES	pIC50 [1]	GI50 (HCT-116)	GI50 (A549)	GI50 (HepG2 [2])	inhibition [3]	GI50 [4]	selectivity ratio at 72 h [5]	RatioGI50 [6]	inhibition at 0.01 µM (HepG2 [7])	GI50 at 72 h [8]	Activity (HepG2 [9])
CCOc1cccc(Nc2nn(C)c3c2Cc2cc(OCc4ccc(OC)cc4)c(OCC(N)=O)cc2-3)c1	< 4.70	16600 nM	3080 nM	3070 nM							
CCOc1cc2c(cc1OCCCN)-c1c(c(Nc3cccc(C#N)c3)nn1C)C2	5.24	6.4 nM	20.8 nM	3.8 nM							
CCOc1cc2c(cc1OCC(N)=O)-c1c(c(Nc3cccc(C(=O)OC)c3)nn1C)C2	5.35	9.7 nM	3 nM	4.3 nM							
CCCOc1cc2c(cc1OCC(N)=O)Cc1c(Nc3cccc(OCC)c3)nn(C)c1-2	< 4.70	1140 nM	25400 nM	1960 nM							
CCOc1cc2c(cc1OCC(N)=O)-c1c(c(Nc3cccc(C(=O)OC(C)C)c3)nn1C)C2	5.10	36.4 nM	121 nM	25.3 nM							
CCNc1cccc(Nc2nn(C)c3c2Cc2cc(OCC)c(OCC(N)=O)cc2-3)c1	4.97	432 nM	356 nM	107 nM							
CCOc1cccc(Nc2nn(C)c3c2Cc2cc(OCC)c(OCC(N)=O)cc2-3)n1	5.39	19 nM	62.5 nM	17.1 nM							
CCOc1cc2c(cc1OCCCN)-c1c(c(Nc3cccc(C(=O)CC)c3)nn1C)C2	5.51	4 nM	7.6 nM	2.1 nM							
CCOc1cc2c(cc1OCC(=O)NC)-c1c(c(Nc3cccc(C#N)c3)nn1C)C2	< 4.70	819 nM	2040 nM	97.3 nM							
CCOC(=O)c1cccc(Nc2nn(C)c3c2Cc2cc(OCC)c(OCC(N)=O)cc2-3)c1	5.41	4.5 nM	12 nM	3.4 nM							
COc1cc2c(c(OC)c1OC)-c1ccc(OC)c(=O)cc1[C@@H](NC(C)=O)CC2											Active
CCOc1cc2c(cc1OCC(N)=O)-c1c(c(Nc3cccc(C(=O)CC)c3)nn1C)C2	5.39	27 nM	21.4 nM	9.2 nM							
CCCOc1cc2c(cc1OCC)Cc1c(Nc3cccc(OCC)c3)nn(C)c1-2	4.84	129 nM	512 nM	397 nM							
CCOc1cc2c(cc1OCCCO)-c1c(c(Nc3cccc(C(=O)NC)c3)nn1C)C2	< 4.70	1480 nM	1340 nM	2350 nM							
CCCOc1cc2c(cc1OCC(N)=O)-c1c(c(Nc3cccc(OCC)c3)nn1C)C2	4.96	230 nM	426 nM	55.6 nM							
CCOc1ccc(Nc2nn(C)c3c2Cc2cc(OCC)c(OCC(N)=O)cc2-3)cc1	< 4.70	4310 nM	15000 nM	1910 nM							
CCOc1cc2c(cc1OCCCO)-c1c(c(Nc3cccc(C(=O)OC(C)C)c3)nn1C)C2	5.11	103 nM	164 nM	36.7 nM							
